Test results taken from ChEMBL document CHEMBL3861966, “Di-nor- and 17-nor-pimaranes from Icacina trichantha” (J Nat Prod, 2016).

What was measured:
Format in all cases: functional, cell-based
[1] = Cytotoxicity against human MDA-MB-231 cells assessed as decrease in cell viability after 72 hrs by cell titer 96 one solution assay; details: MDA-MB-231, 72 h
Method in brief: (§1)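 Cells grown at 37 °C, 5% CO2 in RPMI 1640 with 10% FBS, penicillin 100 units/mL, streptomycin 100 μg/mL. Log-phase cells trypsinized, washed twice, seeded at 5000/well, left overnight. DMSO-dissolved samples added at 20, 4, 0.8, 0.16, 0.032 μM (final DMSO 0.5%). After 72 h at 37 °C, viable cells read by MTS-type absorbance kit. IC50 in μM relative to DMSO control.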

[2] = Cytotoxicity against human MDA-MB-435 cells assessed as decrease in cell viability after 72 hrs by cell titer 96 one solution assay; details: MDA-MB-435, 72 h; method in brief: as §1
[3] = Cytotoxicity against human OVCAR3 cells assessed as decrease in cell viability after 72 hrs by cell titer 96 one solution assay; details: OVCAR-3, 72 h; method in brief: as §1

In the case of `COc1cc2c(c3occc13)[C@H]1OC3O[C@@]4(O)CC[C@@]23[C@H]2[C@@H]1OC(=O)[C@]24C`, the IC50 [1] is reported as > 20 µM, the IC50 [2] is reported as > 20 µM and the IC50 [3] is reported as > 20 µM.
For `COc1cc2c(c3occc13)[C@@H](O)[C@@]1(O)OC[C@@]23CCC(=O)[C@@H](C)[C@@H]31`, the IC50 [1] was > 20 µM, the IC50 [2] was > 20 µM and the IC50 [3] was > 20 µM.
In the case of `C[C@]12C(=O)O[C@@H]3C[C@H]4C5=C(CC[C@H]4[C@]4(CO[C@@]1(O)[C@@H](O)C4)[C@@H]32)C(=O)CO5`, the IC50 [1] is reported as 2.85 µM, the IC50 [2] is reported as 1.48 µM and the IC50 [3] is reported as 3.23 µM.
In the case of `COc1cc2c(c3occc13)[C@H](O)[C@H]1OC(=O)[C@]3(C)[C@H]1[C@]21CC[C@]3(O)OC1`, the IC50 [1] is reported as > 20 µM, the IC50 [2] is reported as > 20 µM and the IC50 [3] is reported as > 20 µM.
For `COc1cc2c(c(O)c1C=O)C[C@H]1OC(=O)[C@]3(C)[C@H]1[C@]21CC[C@]3(O)OC1`, the IC50 [1] was > 20 µM, the IC50 [2] was > 20 µM and the IC50 [3] was > 20 µM.
Molecule `CC[C@]1(O)C[C@@H]2CN(CCc3c([nH]c4ccccc34)[C@@](C(=O)OC)(c3cc4c(cc3OC)N(C)[C@H]3[C@@](O)(C(=O)OC)[C@H](OC(C)=O)[C@]5(CC)C=CCN6CC[C@]43[C@@H]65)C2)C1` [VINBLASTINE] has an IC50 [2] of 0.00049 µM.
With `C[C@]12C(=O)O[C@@H]3[C@@H](O)[C@H]4c5occc5C(=O)C[C@H]4[C@]4(CO[C@@]1(O)[C@@H](O)C4)[C@@H]32` the IC50 [1] was 7.6 µM, the IC50 [2] was 2.91 µM and the IC50 [3] was 7.53 µM.
